Bioassay records as filed in PubChem BioAssay.
CSN deneddyl inh – inhibitors of CSN-mediated cullin deneddylation, primary screen, biochemical, fluorescence polarization, uHTS; 360,000 compounds, 0.38% hits; COP9 signalosome complex subunit 5 (Homo sapiens), Q92905; Purified CSN, SCF-Nedd8-OG deneddylation; inhibition, % at 12.5 µM;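 active = pattern-corrected inhibition above about 35%, with an unprinted fluorescence ratio check between 0.5 and 1.5, limit read from the data, passing the limit was not always enough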;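 also: 0% = enzyme with substrate and 100% = substrate without enzyme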
Target sequence (Q92905 whole entry, looked up, one chain of several): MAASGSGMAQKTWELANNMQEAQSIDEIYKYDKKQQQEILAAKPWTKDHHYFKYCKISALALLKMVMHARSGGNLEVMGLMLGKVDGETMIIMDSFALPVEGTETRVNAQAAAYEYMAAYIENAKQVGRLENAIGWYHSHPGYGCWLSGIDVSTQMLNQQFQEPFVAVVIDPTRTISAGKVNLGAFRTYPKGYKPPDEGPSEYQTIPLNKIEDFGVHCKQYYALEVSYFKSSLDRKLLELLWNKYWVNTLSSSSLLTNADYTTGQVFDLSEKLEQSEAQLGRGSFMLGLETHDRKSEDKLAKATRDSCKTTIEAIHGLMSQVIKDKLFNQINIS
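Test system: Human Csn5 produced in HEK293T cells | Compound: 12.5 µM single point | Times: 90 min, room temperature | Signal: Fluorescence polarization readout | Read-out basis: % inhibition of substrate cleavage by Csn5 | Controls: no-enzyme wells high, enzyme-with-substrate wells low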
Xi reactivation – activators of inactive X chromosome reactivation, primary screen, imaging, XiGFP fibroblasts, GFP high-content imaging, set 2; XiGFP mouse fibroblasts, % GFP-positive cells imaging, 3 d; cells co-treated with 5-aza-dC sensitizer; scaled so ellipticine positive control = 100%; activation, % at 7.58 µM; 360,000 compounds, 0.055% hits; AID 743238, 2013;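 active = mean normalized replicate activation at least 10% and every replicate at or above 10%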;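 also: 0% = median of on-plate neutral control wells and 100% = ellipticine 6 µM median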
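System: 68-5-11 XiGFP fibroblast line; Timing: 3 days compound exposure; Compound dosing: one concentration, pinned; Benchmarks: positive control ellipticine, 6 µM final; Buffer or medium: DMEM containing 5-aza-dC.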
aDG glyco act – activators of alpha-DG glycosylation, primary screen, uHTS, Pro5-aDG cells, AlphaScreen; activation, % at 10 µM; alpha-DG glycosylation AlphaScreen (IIH6); 0% Pro5, 100% B10-LARGE cell signal; 360,000 compounds, 0.22% hits;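 active = activation of at least 8% versus controls, or a plate z-score of at least 8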;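 also: Pro5 are CHO cells carrying HIG-tagged alpha-DG that lacks glycosylation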
TPT1 inh – Candida albicans TPT1 enzyme inhibitors, primary screen, biochemical, fluorescence polarization. tRNA 2'-phosphotransferase TPT1 (Candida albicans SC5314). recombinant caTPT1, FP RNA substrate dephosphorylation. inhibition, % at 5 µM. 300,000 compounds, 0.81% hits. AID 1962, 2009;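 active = inhibition above the mean of all tested compounds plus 3 SD, set per screening campaign, cut at about 24% in these data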;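 also: plate controls were DMSO alone for no effect and ferristatin control at 100 nM for full effect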
HNF4A DNA FP – change in binding of human HNF4A to DNA, primary screen, biochemical, fluorescence polarization, FITC-DNA | Hepatocyte nuclear factor 4-alpha (Homo sapiens), P41235 | 1 h | activity change, % at 10 µM | 360,000 compounds, 0.3% hits; in the data active = activity change above about 30%, passing the limit was not always enough
Rpn11 inh – Rpn11 (PSMD14) deubiquitinase inhibitors, primary screen, biochemical, fluorescence polarization, uHTS. 26S proteasome non-ATPase regulatory subunit 14 (Homo sapiens), O00487. human 26S proteasome, Ub4-pepOG fluorescence polarization; 20S core pre-blocked with epoxomicin. inhibition, % at 20 µM. 360,000 compounds, 0.59% hits;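 active = inhibition at 20 µM, scaled to each plate's controls, above about 33%, limit read from the data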
Target sequence (O00487 whole entry, looked up): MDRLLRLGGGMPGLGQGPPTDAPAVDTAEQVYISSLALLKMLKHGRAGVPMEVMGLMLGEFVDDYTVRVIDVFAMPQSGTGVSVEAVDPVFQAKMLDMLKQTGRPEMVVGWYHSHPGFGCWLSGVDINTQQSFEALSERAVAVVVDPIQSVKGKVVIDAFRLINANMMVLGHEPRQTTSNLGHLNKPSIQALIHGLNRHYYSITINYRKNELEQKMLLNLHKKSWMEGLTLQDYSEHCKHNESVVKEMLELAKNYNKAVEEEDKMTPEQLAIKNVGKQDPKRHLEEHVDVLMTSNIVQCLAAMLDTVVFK
aDG conf – alpha-DG glycosylation enhancers, retest, confirmation, single concentration, Pro5-aDG cells; shares compounds with aDG glyco act; IIH6 AlphaLISA; scaled to LARGE-overexpressing B10 cells as 100%; activation, % at 10 µM (by protocol); 600 compounds, 17% hits;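 active = activation of at least 7% in one or more replicates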;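 also: cells exposed to compound for two days before detection; 0% = DMSO-treated Pro5 cells and 100% = DMSO-treated B10-LARGE cells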
* hit, by the source's call. This is a sample that favours compounds with a hit; in the whole collection about 1.3% have one here.

`Cc1csc(NC(=O)C2CCCN(S(=O)(=O)c3ccc4c(c3)oc(=O)n4C)C2)n1` (stereo unspecified) gave CSN deneddyl inh 1.8, Xi reactivation 0.1, aDG glyco act 9.1*, TPT1 inh 2.0, HNF4A DNA FP -6.0, Rpn11 inh 6.4 and aDG conf -0.4.
`CC1CCCCC1NC(=O)Cc1ccc(S(=O)(=O)N2CCOCC2)s1` (stereo unspecified) gave CSN deneddyl inh 5.2, Xi reactivation 0.4, aDG glyco act 6.0*, TPT1 inh -0.8, HNF4A DNA FP 0.5, Rpn11 inh 1.2 and aDG conf -0.8.
O=C(Nc1ccc2nn(-c3ccccc3)nc2c1)c1ccc2c(c1)OCCO2 was read as CSN deneddyl inh 0.5, aDG glyco act 1.1, TPT1 inh 2.3, HNF4A DNA FP 0.3 and Rpn11 inh 5.9.
Screening CS(=O)(=O)Nc1ccc2c(c1)[C@@H]1C[C@H](CC(=O)NCc3ccc(Cl)cc3)O[C@H](CO)[C@@H]1O2 returned Xi reactivation 0.5.
Screening CCNC(=O)C[C@H]1C=C[C@H](NC(=O)NC2CCCCC2)[C@@H](CO)O1 returned Xi reactivation 0.1.
Screening CCOC(=O)c1cnc(-n2nc(C)cc2C)nc1Nc1ccc(C)cc1 returned CSN deneddyl inh 0.8, aDG glyco act 6.5*, HNF4A DNA FP -0.2, Rpn11 inh -0.9 and aDG conf 2.1.
Screening Cc1cc(-c2csc(NC(=O)c3ccc(S(=O)(=O)N(C)C)cc3)n2)c(C)n1-c1ccccc1 returned CSN deneddyl inh 17.2, Xi reactivation 0.1, aDG glyco act 9.4*, TPT1 inh 10.1, HNF4A DNA FP 9.1, Rpn11 inh 25.0 and aDG conf -1.3.
CCCCc1ccc(NC(=O)N2CCN(c3cc(C)nc4ccccc34)CC2)c(C)c1 was read as CSN deneddyl inh 0.9, aDG glyco act 3.3*, TPT1 inh -0.3, HNF4A DNA FP 1.2, Rpn11 inh 3.4 and aDG conf 4.2.
For CCCN(CC(=O)Nc1cc(Cl)cc(Cl)c1)CC(=O)Nc1ccc(F)c(F)c1F the results were CSN deneddyl inh -0.5, Xi reactivation -0.1, aDG glyco act 5.9*, TPT1 inh 5.1, HNF4A DNA FP -2.1, Rpn11 inh 0.2 and aDG conf 0.2.
Screening CCc1cc2c(N=Nc3c(O)[nH]c4ccccc34)ncnc2s1 returned CSN deneddyl inh 6.4, aDG glyco act 0.0, TPT1 inh 4.0 and HNF4A DNA FP 22.5.
For COc1ccc(-c2nc(-c3ccccn3)ncc2S(C)(=O)=O)cc1 the results were CSN deneddyl inh 2.6, Xi reactivation 0.1, aDG glyco act 0.2, TPT1 inh 2.6, HNF4A DNA FP -3.3 and Rpn11 inh 4.7.
`O=C(CSc1cccc2cccnc12)N/N=C/c1ccc(O)cc1` gave CSN deneddyl inh -3.5, Xi reactivation -0.1, aDG glyco act -0.1, TPT1 inh -1.8, HNF4A DNA FP 1.6 and Rpn11 inh -7.2.
For Cc1ccc(S(=O)(=O)N[C@H](C(=O)OCC(=O)NC(=O)c2cccn2C)C(C)C)cc1 the results were CSN deneddyl inh 2.7, Xi reactivation 0.0, aDG glyco act 3.6*, HNF4A DNA FP -0.4, Rpn11 inh 3.4 and aDG conf 0.6.
`O=C(CSc1ccc(Cl)cc1)Nc1ccccc1` gave CSN deneddyl inh 0.2, Xi reactivation 0.0, aDG glyco act -0.3, HNF4A DNA FP -1.3 and Rpn11 inh -0.2.
`c1ccc2c(-c3cc(C4CCNCC4)[nH]n3)cccc2c1` gave CSN deneddyl inh 2.7, Xi reactivation 0.4, aDG glyco act 13.9*, TPT1 inh 4.5, HNF4A DNA FP -0.7, Rpn11 inh -5.1 and aDG conf 6.4*.
O=c1c2ccccc2c(/C=N/n2cnnc2)c(O)n1-c1ccccc1 was read as CSN deneddyl inh 5.7, aDG glyco act -0.3, TPT1 inh 15.4, HNF4A DNA FP -0.1 and Rpn11 inh 26.7.
For CCOC(=O)N1CCC(N2C(=O)c3ccc(C(=O)Nc4ccc(F)cc4F)cc3C2=O)CC1 the results were CSN deneddyl inh -2.3, Xi reactivation 0.0, aDG glyco act 8.8*, TPT1 inh -6.3, HNF4A DNA FP 3.6, Rpn11 inh -0.4 and aDG conf -1.0.
`CC12CCC(C(NC(=S)NN)C1=O)C2(C)C` (stereo unspecified) gave CSN deneddyl inh 1.8, Xi reactivation 0.1, aDG glyco act 26.6*, HNF4A DNA FP 0.3, Rpn11 inh -4.1 and aDG conf 0.4.
`CC(C)[C@@H]1C(=O)N[C@@H](c2ccc3c(c2)OCO3)CC=CC[C@@H](C)Oc2ccccc2C(=O)N1C` (mixture of isomers) gave Xi reactivation 0.0.
NC(=O)[C@@H]1[C@@H]2C(=O)N(c3ccc(F)cc3)C(=O)[C@@H]2[C@H]2C=Cc3ccccc3N21 was read as CSN deneddyl inh 3.3, Xi reactivation 0.2, aDG glyco act -0.2, TPT1 inh 6.8, HNF4A DNA FP 11.9 and Rpn11 inh 12.4.
Screening CCn1c(SCC(=O)Nc2sc3c(c2C#N)CCCC3)nnc1-c1ccncc1 returned CSN deneddyl inh -1.8, aDG glyco act -0.1, TPT1 inh 3.2, HNF4A DNA FP -0.2 and Rpn11 inh -16.4.
For Cc1ccc2c(c1)NC(=O)C(CC(=O)NCCCN1CCN(c3cc(Cl)ccc3C)CC1)O2 (stereo unspecified) the results were CSN deneddyl inh -0.6, Xi reactivation 0.0, aDG glyco act 14.0*, TPT1 inh 0.6, HNF4A DNA FP 2.7, Rpn11 inh 10.9 and aDG conf 0.5.
Screening COc1ccc(NC(=O)Nc2ccc3c(c2)C(=O)N([C@@H](C)CO)C[C@H](C)[C@H](CN(C)C(=O)Nc2c(C)noc2C)O3)cc1 returned Xi reactivation 0.0.
For C[C@@H]1CCCCO[C@H](CN(C)Cc2ccc(C(=O)O)cc2)[C@@H](C)CN([C@@H](C)CO)C(=O)c2cc(NC(=O)CCC(F)(F)F)ccc2O1 the results were Xi reactivation -0.4.
For O=C(CSc1cccs1)Nc1ccc(Cl)cc1 the results were CSN deneddyl inh -0.5, Xi reactivation -0.1, aDG glyco act 3.1*, TPT1 inh -3.5, HNF4A DNA FP 1.5, Rpn11 inh 9.8 and aDG conf -1.0.
